Here are results for 13 compounds from article PMC7490525 (Biochemistry and Biophysics Reports, 2020).

Data set [1] deals with Caco-2 cells. As to the kind of experiment: Uptake of BSP from the apical membrane of Caco-2 cells. In kind it is in vitro ADME, human. An outline of the steps:
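Confluent Caco-2 cells (passage 54–70, 2 weeks on collagen) preincubated 20 min, then exposed to BSP in Hanks' buffer with glucose plus MES or HEPES. Conditions: 5 μM for 5 min at 37 °C pH 6.0 (control); pH 5.0/7.4/8.5; 4 °C; or Na+-free (KCl or choline chloride). Time course ran to 60 min; varied concentrations were fitted to carrier-mediated plus diffusion terms. Cell extracts normalised to protein; n=3–8.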

Data set [2] concerns organic anion transporting polypeptides (OATPs). As to the kind of experiment: Effect of coincubated or pretreated compounds on BSP uptake by Caco-2 cells. The note with it: 37 °C, 5 min; for Decrease of BSP uptake on coincubation: 5 μM BSP with 100 μM compound, Caco-2 cells; for Ki: read-out: Inhibition constant (Ki) for BSP uptake, Dixon plot, competitive, 2, 5 or 10 μM BSP, PFCA 25, 50 or 100 μM, pH 6.0. In kind it is cell-based, human.

Data set [3] deals with Caco-2 cells. In kind it is in vitro ADME, human. The note with it: 1 μM PFCA, pH 6.0, 37 °C, 5 min.
Data set [4] deals with Caco-2 cells. The note with it: cited from earlier work.
The subject of data set [5] is organic anion transporting polypeptides (OATPs). The note with it: Caco-2 cells; cited from earlier work.
Data set [6] concerns Caco-2 cells. The note with it: cited from earlier work. The source holds these as a separate data set.
The mark [7] stands for this setting: 5 μM BSP, 37 °C, pH 6.0, up to 60 min.
Where [8] appears, read: Caco-2 cells, 37 °C, pH 6.0, 5 min, BSP 0.5–100 μM.
Where [9] appears, read: coincubation of 5 μM BSP with 100 μM compound.

Where two headings read alike, the source gives them in different places. Marks after values point to notes of the source that are not given here.

Broadly, the Km is the concentration of substrate that gives half-maximal velocity. With `O=C1OC(c2ccc(O)c(S(=O)(=O)O)c2)(c2ccc(O)c(S(=O)(=O)O)c2)c2c(Br)c(Br)c(Br)c(Br)c21` [BSP, sulfobromophthalein], the “Relative uptake rate (% of control)” value is reported as 49.9 ± 3.1 ^d % of control with Caco-2 cells [1] (5 μM BSP, 4 °C and pH 6.0, 5 min, control 37 °C and pH 6.0); 101.7 ± 5.1 % of control in the data set with Caco-2 cells [1] (5 μM BSP, 37 °C and pH 5.0, 5 min, control 37 °C and pH 6.0); 105.2 ± 5.3 % of control with Caco-2 cells [1] (5 μM BSP, 37 °C and pH 7.4, 5 min, control 37 °C and pH 6.0); 101.6 ± 1.3 % of control in the data set with Caco-2 cells [1] (5 μM BSP, 37 °C and pH 8.5, 5 min, control 37 °C and pH 6.0); 95.0 ± 7.4 % of control in the data set on Caco-2 cells [1] (5 μM BSP, 37 °C, 5 min, Na+-free medium (NaCl replaced with KCl)); 81.0 ± 4.0 % of control in the data set on Caco-2 cells [1] (5 μM BSP, 37 °C, 5 min, Na+-free medium (NaCl replaced with choline chloride)). Further, the “Time at which BSP uptake plateaued” value in the data set on Caco-2 cells [1] (setting [7]) is reported as “about 15 min”. In addition, the “Time until which BSP uptake increased linearly” value with Caco-2 cells [1] (setting [7]) came to 10 min. The “Reduction of BSP uptake at low temperature” value in the data set with Caco-2 cells [1] (4 °C, pH 6.0, versus 37 °C) is on record as 50%. Moreover, in the data set on Caco-2 cells [1] (Caco-2 cells), the “Contribution of carrier-mediated uptake to BSP uptake” value is “approximately 70%”. Also, in the data set on Caco-2 cells [1] (Caco-2 cells), the “Contribution of uptake via simple diffusion to BSP uptake” value is listed as roughly 30%. Also, the “Vmax of BSP uptake” value in the data set with Caco-2 cells [1] (setting [8]) was 1.15 ± 0.07 nmol (mg protein)^−1 (5 min)^−1. Moreover, the “kd (coefficient of passive diffusion) of BSP uptake” value in the data set with Caco-2 cells [1] (setting [8]) is 38.2 ± 0.53 μL (mg protein)^−1 (5 min)^−1. Besides, the Michaelis constant (Km) in the data set on Caco-2 cells [1] (read-out: Km of BSP uptake, Caco-2 cells, 37 °C, pH 6.0, 5 min, BSP 0.5–100 μM) was found to be 13.9 ± 1.3 µM.
Regarding `O=[N+]([O-])c1ccc(O)c([N+](=O)[O-])c1` [DNP, 2,4-dinitrophenol], the “Relative uptake rate of BSP (% of control)” value in data set [2] (cells treated with 1 mM DNP for 20 min, then 5 μM BSP) is 105.9 ± 10.0 % of control.
Regarding `COc1ccc(Cl)cc1C(=O)NCCc1ccc(S(=O)(=O)NC(=O)NC2CCCCC2)cc1` [Glibenclamide, glibenclamide], the “Decrease of BSP uptake on coincubation” value in data set [2] is reported as 48%. Further, the “Relative uptake rate of BSP (% of control)” value in data set [2] (setting [9]) is 52.2 ± 3.5 ^d % of control.
Regarding `[N-]=[N+]=[N-].[Na+]` [NaN3, sodium azide], the “Relative uptake rate of BSP (% of control)” value in data set [2] (cells treated with 10 mM NaN3 for 20 min, then 5 μM BSP) is on record as 106.4 ± 6.8 % of control.
In general, Ki refers to a dissociation constant, usually derived from enzyme kinetics or from competition with a known ligand. As to `O=C(O)C(F)(F)C(F)(F)C(F)(F)C(F)(F)C(F)(F)C(F)(F)C(F)(F)C(F)(F)C(F)(F)F` [PFDA, perfluorodecanoic acid], in data set [2], the “Decrease of BSP uptake on coincubation” value was 27–55% and the inhibition constant Ki was determined as 43.2 ± 0.3 µM.
Take `O=C(O)C(F)(F)C(F)(F)C(F)(F)C(F)(F)C(F)(F)C(F)(F)F` [PFHpA, perfluoroheptanoic acid]: the “Decrease of BSP uptake on coincubation” value in data set [2] is reported as 27–55%.
Turning to `O=C(O)C(F)(F)C(F)(F)C(F)(F)C(F)(F)C(F)(F)F` [PFHxA, Perfluorohexanoic acid], in the data set with Caco-2 cells [3], the “Uptake of PFCA by Caco-2 cells (rank among C6–C12)” value (“Uptake of PFCA by Caco-2 cells” for short) is given as “the lowest”.
As for `O=C(O)C(F)(F)C(F)(F)C(F)(F)C(F)(F)C(F)(F)C(F)(F)C(F)(F)C(F)(F)F` [PFNA, perfluorononanoic acid], in data set [2], the “Decrease of BSP uptake on coincubation” value is 27–55% and the Ki amounted to 35.3 ± 0.1 µM. In the data set with Caco-2 cells [3], the “Uptake of PFCA by Caco-2 cells” value is “the highest”.
Take `O=C(O)C(F)(F)C(F)(F)C(F)(F)C(F)(F)C(F)(F)C(F)(F)C(F)(F)F` [PFOA, Perfluorooctanoic acid]: in data set [2], the “Decrease of BSP uptake on coincubation” value was 27–55% and the inhibition constant (Ki) worked out at 62.2 ± 1.3 µM. Also, in the data set on Caco-2 cells [3], the “Uptake of PFCA by Caco-2 cells” value is reported as “third highest”. Further, the “Vmax of PFOA uptake” value in the data set on Caco-2 cells [4] (PFOA 1–500 μM) was 457 pmol/mg protein/min. The Km in the data set with Caco-2 cells [4] (read-out: Km of PFOA uptake, PFOA 1–500 μM) is 8.3 µM.
As for `O=S(=O)(O)C(F)(F)C(F)(F)C(F)(F)C(F)(F)C(F)(F)C(F)(F)C(F)(F)C(F)(F)F` [PFOS, perfluorooctane sulfonate], the “Decrease of BSP uptake on coincubation” value in data set [2] came to 54%. In addition, the “Relative uptake rate of BSP (% of control)” value in data set [2] (setting [9]) is listed as 46.1 ± 4.5 ^d % of control.
`O=C(O)C(F)(F)C(F)(F)C(F)(F)C(F)(F)C(F)(F)C(F)(F)C(F)(F)C(F)(F)C(F)(F)C(F)(F)F` [PFUnDA, perfluoroundecanoic acid]: in data set [2], the “Decrease of BSP uptake on coincubation” value is recorded as 27–55%.
In the case of `C[C@]12CC[C@@H]3c4ccc(OS(=O)(=O)O)cc4CC[C@H]3[C@@H]1CCC2=O` [estrone-3-sulfate], in data set [5], the “Decrease of BSP uptake on coincubation” value was 39%. The Michaelis constant (Km) in the data set with Caco-2 cells [6] (read-out: Km of estrone-3-sulfate, ref Gram et al. [27]) is 23 µM; in the data set on Caco-2 cells [6] (read-out: Km of estrone-3-sulfate, ref Kis et al. [26]), 6 µM; with Caco-2 cells [6] (read-out: Km of estrone-3-sulfate, ref Sai et al. [4]) it was 1.8 µM.
Take `CO[C@H]1/C=C/O[C@@]2(C)Oc3c(C)c(O)c4c(O)c(cc(O)c4c3C2=O)NC(=O)/C(C)=C\C=C\[C@H](C)[C@H](O)[C@@H](C)[C@@H](O)[C@@H](C)[C@H](OC(C)=O)[C@@H]1C` [rifamycin SV]: the “Decrease of BSP uptake on coincubation” value in data set [5] is recorded as 40%.
